Each structure is given as a SMILES string.

One test concerns NCI-H460. The test is described as follows: Cytotoxicity against human H460 cells. The class given is functional, cell-based.
The nature of test [1]: Cytotoxicity against mouse Neuro2a cells. It counts as functional, cell-based, N2a.
Test [2] can be described thus: Inhibition of calcium channel in mouse neocortical neurons assessed as inhibition of intracellular calcium oscilations. It counts as cell-based. The method, boiled down:
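Primary neocortical neurons from embryonic day 16 Swiss-Webster mice, used at 12–13 DIV. Loaded 1 h with 4 μM fluo-3 plus 0.04% pluronic F-127 in Locke's buffer (pH 7.4), washed four times. Excitation 485 nm, emission 535 nm, read every 1.5 s; 60 s baseline, then compound added as a 4× solution. IC50 given with 95% CI.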

Test [3] can be described thus: Activation of voltage-gated sodium channel in mouse neocortical neuron assessed as intracellular sodium influx.
A short description of test [4]: Activation of voltage-gated sodium channel in mouse Neuro-2a cells assessed as intracellular sodium influx. The note with it: N2a.
Setting [5] is: Homo sapiens, NCI-H460, read-out: IC50.

Take `CCC[C@@H](C)[C@H](O)[C@H](C)[C@H]1OC(=O)[C@H]([C@@H](C)O)NC(=O)[C@H](C(C)C)OC(=O)[C@H](C)[C@H](O)[C@H]([C@@H](C)CC)NC(=O)[C@@]2(C)CSC(=N2)[C@@]2(C)CSC(=N2)c2csc(n2)C[C@H](OC)[C@@H]1C` [HOIAMIDE A]: the concentration for half-maximal inhibition (IC50) with NCI-H460 (setting [5]) came out at 11.2 µM; in test [1] (Mus musculus, N2a, read-out: IC50), 2100 nM; in test [2] (Mus musculus, read-out: IC50), 45.6 nM. The EC50 in test [3] (Mus musculus, read-out: EC50) was 1.7 µM.

For `CCC[C@@H](C)[C@H](O)[C@H](C)[C@H]1OC(=O)[C@H]([C@@H](C)O)NC(=O)[C@H]([C@@H](C)CC)OC(=O)[C@H](C)[C@H](O)[C@H]([C@@H](C)CC)NC(=O)[C@@]2(C)CSC(=N2)[C@@]2(C)CSC(=N2)c2csc(n2)C[C@H](OC)[C@@H]1C` [HOIAMIDE B], the IC50 is 8.3 µM with NCI-H460 (setting [5]); “Not Active” in test [1] (n2a); 79.8 nM in test [2] (Mus musculus, read-out: IC50). Also, in test [3] (Mus musculus, read-out: EC50), the concentration for a half-maximal effect (EC50) was determined as 3.9 µM.

On to `CCC[C@@H](C)[C@H](OC(C)=O)[C@H](C)[C@H]1OC(=O)[C@H]([C@@H](C)OC(C)=O)NC(=O)[C@H](C(C)C)OC(=O)[C@H](C)[C@H](OC(C)=O)[C@H]([C@@H](C)CC)NC(=O)[C@@]2(C)CSC(=N2)[C@@]2(C)CSC(=N2)c2csc(n2)C[C@H](OC)[C@@H]1C`, for which the IC50 entry (with NCI-H460 (nci-h460); in test [1] (n2a); in test [2]) was “Not Active” throughout. Also, the EC50 result in test [3] is “Not Active”.

Take `CCC[C@@H](C)[C@H](OC(=O)c1ccc(Br)cc1)[C@H](C)[C@H]1OC(=O)[C@H]([C@@H](C)O)NC(=O)[C@H](C(C)C)OC(=O)[C@H](C)[C@H](O)[C@H]([C@@H](C)CC)NC(=O)[C@@]2(C)CSC(=N2)[C@@]2(C)CSC(=N2)c2csc(n2)C[C@H](OC)[C@@H]1C`: the 50% inhibitory concentration (IC50) result with NCI-H460 (nci-h460) is “Not Active”; in test [2] (Mus musculus, read-out: IC50), 87.3 nM; in test [4], 3.4 µM. Further, the EC50 in test [3] (Mus musculus, read-out: EC50) turned out to be 9.3 µM.

On to `CCC[C@@H](C)[C@H](O)[C@H](C)[C@@H](O)[C@@H](C)[C@H](Cc1nc(C2=N[C@@](C)(C3=N[C@@](C)(C(=O)N[C@H]([C@@H](O)[C@@H](C)C(=O)OCC)[C@@H](C)CC)CS3)CS2)cs1)OC` [HOIAMIDE C], for which the IC50 result (in the test with NCI-H460 (nci-h460); in test [1] (n2a); in test [2]) was “Not Active” in each case. In test [3], the EC50 result is on record as “Not Active”.
